The source of these data is ChEMBL document CHEMBL2417369, “Synthesis and evaluation of heteroaryl substituted diazaspirocycles as scaffolds to probe the ATP-binding site of protein kinases” (Bioorg Med Chem, 2013).

Assay [1] deals with Proto-oncogene tyrosine-protein kinase Src (Homo sapiens, UniProt P12931). The experiment in a line: Inhibition of SRC (unknown origin) at 30 uM by microfluidic mobility shift assay relative to control. The essentials: (§1)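 Single-point screen in a 24-enzyme kinase panel using a microfluidic assay. Each compound was tested at […] with ATP at roughly the Km for each enzyme. The pan-AGC inhibitor H-89 served as an internal control on every plate.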
Proto-oncogene tyrosine-protein kinase Src, sequence (P12931 2-536 limits assumed): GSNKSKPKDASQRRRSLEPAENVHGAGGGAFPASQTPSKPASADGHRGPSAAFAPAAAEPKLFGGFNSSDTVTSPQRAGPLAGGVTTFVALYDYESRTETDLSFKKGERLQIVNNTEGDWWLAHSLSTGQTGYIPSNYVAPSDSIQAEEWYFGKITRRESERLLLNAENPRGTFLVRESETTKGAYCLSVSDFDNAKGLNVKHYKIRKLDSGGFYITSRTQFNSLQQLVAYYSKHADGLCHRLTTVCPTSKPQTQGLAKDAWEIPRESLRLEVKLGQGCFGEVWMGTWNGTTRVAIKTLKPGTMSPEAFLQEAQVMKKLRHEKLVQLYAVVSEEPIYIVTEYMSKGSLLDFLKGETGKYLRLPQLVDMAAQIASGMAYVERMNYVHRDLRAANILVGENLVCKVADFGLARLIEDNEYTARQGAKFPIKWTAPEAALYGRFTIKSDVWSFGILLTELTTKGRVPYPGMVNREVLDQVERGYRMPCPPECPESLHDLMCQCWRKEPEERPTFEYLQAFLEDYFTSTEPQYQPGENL

The target in assay [2] is Epidermal growth factor receptor (Homo sapiens) (UniProt P00533). The experiment in a line: Inhibition of EGFR (unknown origin) at 30 uM by microfluidic mobility shift assay relative to control. Summed up: (§2)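 Single-point screen at 30 µM test compound across a 24-kinase panel in a microfluidic assay format. ATP was set near each enzyme's Km,[ATP]. […] The pan-AGC inhibitor H-89 served as an internal control on every assay plate.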
Epidermal growth factor receptor (Homo sapiens), sequence (P00533 whole entry): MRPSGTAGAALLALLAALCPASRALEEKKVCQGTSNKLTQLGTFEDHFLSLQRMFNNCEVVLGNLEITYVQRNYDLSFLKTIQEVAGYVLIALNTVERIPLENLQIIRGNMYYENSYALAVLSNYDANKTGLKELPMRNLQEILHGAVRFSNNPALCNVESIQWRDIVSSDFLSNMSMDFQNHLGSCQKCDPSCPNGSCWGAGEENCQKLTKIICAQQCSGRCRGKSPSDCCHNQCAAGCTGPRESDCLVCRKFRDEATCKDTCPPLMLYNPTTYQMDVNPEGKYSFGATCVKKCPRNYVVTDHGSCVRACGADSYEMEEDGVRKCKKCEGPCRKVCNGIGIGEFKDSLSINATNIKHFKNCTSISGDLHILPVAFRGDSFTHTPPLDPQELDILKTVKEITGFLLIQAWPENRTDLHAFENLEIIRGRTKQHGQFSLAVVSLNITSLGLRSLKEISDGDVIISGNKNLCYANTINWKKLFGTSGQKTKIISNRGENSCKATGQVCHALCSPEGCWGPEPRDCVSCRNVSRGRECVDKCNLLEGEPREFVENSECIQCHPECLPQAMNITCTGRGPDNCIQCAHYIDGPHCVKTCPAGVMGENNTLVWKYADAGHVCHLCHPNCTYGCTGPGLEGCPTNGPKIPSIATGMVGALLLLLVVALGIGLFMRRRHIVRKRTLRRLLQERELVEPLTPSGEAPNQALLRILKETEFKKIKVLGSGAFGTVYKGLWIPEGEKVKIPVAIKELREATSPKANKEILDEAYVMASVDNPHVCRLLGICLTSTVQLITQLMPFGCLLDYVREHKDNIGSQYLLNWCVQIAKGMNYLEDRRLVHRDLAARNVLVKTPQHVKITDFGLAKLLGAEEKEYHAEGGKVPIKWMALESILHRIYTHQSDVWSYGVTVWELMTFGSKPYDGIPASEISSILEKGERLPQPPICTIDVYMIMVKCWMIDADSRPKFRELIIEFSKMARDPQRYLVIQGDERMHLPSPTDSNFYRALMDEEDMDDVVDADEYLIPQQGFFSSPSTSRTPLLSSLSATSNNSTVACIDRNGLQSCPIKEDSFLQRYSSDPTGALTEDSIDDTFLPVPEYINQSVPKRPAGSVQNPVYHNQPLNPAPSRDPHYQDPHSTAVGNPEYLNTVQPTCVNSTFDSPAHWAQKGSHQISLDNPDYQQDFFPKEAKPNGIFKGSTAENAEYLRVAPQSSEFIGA

For assay [3], the target named is T1, MAP kinase-activated protein kinase 5 (Homo sapiens) (UniProt Q8IW41).
T1 sequence (whole entry): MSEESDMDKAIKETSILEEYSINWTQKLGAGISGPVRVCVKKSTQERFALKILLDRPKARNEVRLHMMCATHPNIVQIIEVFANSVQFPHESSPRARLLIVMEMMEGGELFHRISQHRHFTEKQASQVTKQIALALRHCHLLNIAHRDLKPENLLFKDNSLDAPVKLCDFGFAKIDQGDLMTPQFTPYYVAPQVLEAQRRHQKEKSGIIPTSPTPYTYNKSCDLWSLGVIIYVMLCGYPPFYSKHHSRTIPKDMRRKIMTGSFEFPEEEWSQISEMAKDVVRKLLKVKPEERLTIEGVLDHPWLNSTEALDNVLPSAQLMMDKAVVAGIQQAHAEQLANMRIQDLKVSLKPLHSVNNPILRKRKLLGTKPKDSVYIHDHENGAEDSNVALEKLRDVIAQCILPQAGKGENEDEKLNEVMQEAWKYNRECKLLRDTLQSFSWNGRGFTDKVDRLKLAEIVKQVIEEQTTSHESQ
In words: Inhibition of MAPKAPK5 (unknown origin) at 30 uM by microfluidic mobility shift assay relative to control. The essentials: as §1

In assay [4] the target is RAC-gamma serine/threonine-protein kinase (Homo sapiens) (UniProt Q9Y243). The experiment in a line: Inhibition of AKT3 (unknown origin) at 30 uM by microfluidic mobility shift assay relative to control. Summed up:
as §2

Assay [5] addresses Ribosomal protein S6 kinase alpha-3 (Homo sapiens) (UniProt P51812). The experiment in a line: Inhibition of RSK2 (unknown origin) at 30 uM by microfluidic mobility shift assay relative to control. The essentials: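 Single-point screen against a 24-kinase panel in a commercial microfluidic assay format. Compounds were tested at 30 µM, with ATP at approximately the Km,[ATP] of each enzyme. H-89 was included on each assay plate as an internal control.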

Assay [6] deals with Tyrosine-protein kinase Fyn (Homo sapiens, UniProt P06241). In words: Inhibition of FYN (unknown origin) at 30 uM by microfluidic mobility shift assay relative to control. Summed up:
as §1

Assay [7] has as its target Ribosomal protein S6 kinase alpha-1 (Homo sapiens, UniProt Q15418). In words: Inhibition of RSK1 (unknown origin) at 30 uM by microfluidic mobility shift assay relative to control. The essentials: as §1
The target in assay [8] is Protein kinase C (PKC) (Homo sapiens) (UniProt O94806+P41743+P17252+P05129+Q05655+P05771+Q05513+Q02156+P24723+Q15139+Q04759). In words: Inhibition of PKC (unknown origin) at 30 uM by microfluidic mobility shift assay relative to control. The essentials: as §1
Assay [9] addresses T2, Serine/threonine-protein kinase BRSK2 (Homo sapiens) (UniProt Q8IWQ3).
T2 sequence (whole entry): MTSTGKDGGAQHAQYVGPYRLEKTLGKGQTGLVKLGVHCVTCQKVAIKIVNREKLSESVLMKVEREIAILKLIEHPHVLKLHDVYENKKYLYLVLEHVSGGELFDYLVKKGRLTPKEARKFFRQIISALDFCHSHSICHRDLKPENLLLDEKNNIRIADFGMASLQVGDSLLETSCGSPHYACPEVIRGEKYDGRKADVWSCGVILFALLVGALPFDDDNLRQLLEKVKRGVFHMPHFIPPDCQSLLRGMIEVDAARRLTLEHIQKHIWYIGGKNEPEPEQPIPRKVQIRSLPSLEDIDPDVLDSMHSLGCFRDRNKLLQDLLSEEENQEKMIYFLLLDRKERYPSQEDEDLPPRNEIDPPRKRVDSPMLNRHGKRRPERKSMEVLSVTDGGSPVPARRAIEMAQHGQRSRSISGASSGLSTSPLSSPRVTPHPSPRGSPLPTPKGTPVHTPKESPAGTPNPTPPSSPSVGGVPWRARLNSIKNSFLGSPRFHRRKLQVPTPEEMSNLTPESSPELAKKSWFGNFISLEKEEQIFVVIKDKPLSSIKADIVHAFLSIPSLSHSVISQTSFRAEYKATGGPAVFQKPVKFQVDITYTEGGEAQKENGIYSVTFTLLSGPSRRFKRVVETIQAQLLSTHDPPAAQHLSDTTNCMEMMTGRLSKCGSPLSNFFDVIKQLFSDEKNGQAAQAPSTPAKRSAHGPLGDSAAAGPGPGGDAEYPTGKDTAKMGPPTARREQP
The experiment in a line: Inhibition of BRSK2 (unknown origin) at 30 uM by microfluidic mobility shift assay relative to control. The essentials:
as §2

Assay [10] deals with Protein kinase C beta type (Homo sapiens) (UniProt P05771). The experiment in a line: Inhibition of PKCbeta-2 (unknown origin) at 30 uM by microfluidic mobility shift assay relative to control. Summed up:
as §2

Assay [11] concerns the target RAC-beta serine/threonine-protein kinase (Homo sapiens, UniProt P31751). The experiment in a line: Inhibition of AKT2 (unknown origin) at 30 uM by microfluidic mobility shift assay relative to control. Summed up: as §1

What is called inhibition is the change of the read-out against control, counted positive when it falls.

Tyrosine-protein kinase Fyn, sequence (P06241 2-537 limits assumed): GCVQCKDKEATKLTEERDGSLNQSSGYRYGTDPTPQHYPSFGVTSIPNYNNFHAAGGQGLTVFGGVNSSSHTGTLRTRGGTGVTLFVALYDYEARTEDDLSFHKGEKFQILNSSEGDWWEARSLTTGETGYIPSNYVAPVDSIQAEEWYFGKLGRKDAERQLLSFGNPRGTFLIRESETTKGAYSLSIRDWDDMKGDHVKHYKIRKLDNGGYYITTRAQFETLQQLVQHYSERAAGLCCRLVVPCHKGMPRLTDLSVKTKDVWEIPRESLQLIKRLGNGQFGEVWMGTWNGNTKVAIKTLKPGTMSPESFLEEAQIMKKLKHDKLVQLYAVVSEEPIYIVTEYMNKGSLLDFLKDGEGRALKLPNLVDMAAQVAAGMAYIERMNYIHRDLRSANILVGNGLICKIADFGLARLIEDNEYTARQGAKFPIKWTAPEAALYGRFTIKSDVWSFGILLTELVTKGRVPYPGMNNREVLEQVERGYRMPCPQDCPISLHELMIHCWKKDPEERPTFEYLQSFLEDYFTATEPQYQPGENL
Ribosomal protein S6 kinase alpha-3 (Homo sapiens), sequence (P51812 whole entry): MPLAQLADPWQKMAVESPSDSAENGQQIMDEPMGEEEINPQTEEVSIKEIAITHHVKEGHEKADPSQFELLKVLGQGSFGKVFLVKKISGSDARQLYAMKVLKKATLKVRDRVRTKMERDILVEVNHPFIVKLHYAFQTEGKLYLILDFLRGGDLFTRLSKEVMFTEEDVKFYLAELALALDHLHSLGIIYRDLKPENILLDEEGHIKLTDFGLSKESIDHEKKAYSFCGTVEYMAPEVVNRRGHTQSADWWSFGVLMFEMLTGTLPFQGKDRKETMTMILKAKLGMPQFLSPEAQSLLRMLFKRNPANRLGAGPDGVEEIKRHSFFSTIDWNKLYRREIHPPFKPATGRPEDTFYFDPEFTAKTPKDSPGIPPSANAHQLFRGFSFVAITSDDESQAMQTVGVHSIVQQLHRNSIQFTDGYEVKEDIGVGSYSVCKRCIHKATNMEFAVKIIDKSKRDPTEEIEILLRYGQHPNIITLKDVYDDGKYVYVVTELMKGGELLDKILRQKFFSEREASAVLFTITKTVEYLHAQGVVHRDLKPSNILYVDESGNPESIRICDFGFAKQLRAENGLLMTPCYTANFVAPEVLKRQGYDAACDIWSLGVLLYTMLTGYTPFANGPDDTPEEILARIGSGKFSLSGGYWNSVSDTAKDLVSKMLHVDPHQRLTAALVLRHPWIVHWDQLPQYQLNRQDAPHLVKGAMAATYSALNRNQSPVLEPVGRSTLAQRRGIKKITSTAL
Protein kinase C beta type (Homo sapiens), sequence (P05771 2-671 limits assumed): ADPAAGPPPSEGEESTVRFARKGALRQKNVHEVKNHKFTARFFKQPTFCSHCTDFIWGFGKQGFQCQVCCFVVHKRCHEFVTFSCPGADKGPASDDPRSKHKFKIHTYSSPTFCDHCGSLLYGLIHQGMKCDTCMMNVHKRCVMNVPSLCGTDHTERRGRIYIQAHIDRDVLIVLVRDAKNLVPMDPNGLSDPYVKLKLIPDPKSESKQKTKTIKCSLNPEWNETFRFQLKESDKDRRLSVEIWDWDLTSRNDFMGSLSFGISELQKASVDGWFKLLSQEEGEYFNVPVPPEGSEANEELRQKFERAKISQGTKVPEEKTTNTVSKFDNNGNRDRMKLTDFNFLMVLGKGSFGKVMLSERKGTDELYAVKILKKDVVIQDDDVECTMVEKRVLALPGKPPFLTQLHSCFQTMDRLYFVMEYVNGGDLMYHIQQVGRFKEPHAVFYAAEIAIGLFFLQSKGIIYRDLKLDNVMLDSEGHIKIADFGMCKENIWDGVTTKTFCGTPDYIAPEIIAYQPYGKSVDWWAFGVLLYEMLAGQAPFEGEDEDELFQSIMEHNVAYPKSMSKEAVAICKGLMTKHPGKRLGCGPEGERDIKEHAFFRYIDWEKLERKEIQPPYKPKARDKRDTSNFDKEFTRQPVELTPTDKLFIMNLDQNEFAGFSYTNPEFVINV
Ribosomal protein S6 kinase alpha-1, sequence (Q15418 whole entry): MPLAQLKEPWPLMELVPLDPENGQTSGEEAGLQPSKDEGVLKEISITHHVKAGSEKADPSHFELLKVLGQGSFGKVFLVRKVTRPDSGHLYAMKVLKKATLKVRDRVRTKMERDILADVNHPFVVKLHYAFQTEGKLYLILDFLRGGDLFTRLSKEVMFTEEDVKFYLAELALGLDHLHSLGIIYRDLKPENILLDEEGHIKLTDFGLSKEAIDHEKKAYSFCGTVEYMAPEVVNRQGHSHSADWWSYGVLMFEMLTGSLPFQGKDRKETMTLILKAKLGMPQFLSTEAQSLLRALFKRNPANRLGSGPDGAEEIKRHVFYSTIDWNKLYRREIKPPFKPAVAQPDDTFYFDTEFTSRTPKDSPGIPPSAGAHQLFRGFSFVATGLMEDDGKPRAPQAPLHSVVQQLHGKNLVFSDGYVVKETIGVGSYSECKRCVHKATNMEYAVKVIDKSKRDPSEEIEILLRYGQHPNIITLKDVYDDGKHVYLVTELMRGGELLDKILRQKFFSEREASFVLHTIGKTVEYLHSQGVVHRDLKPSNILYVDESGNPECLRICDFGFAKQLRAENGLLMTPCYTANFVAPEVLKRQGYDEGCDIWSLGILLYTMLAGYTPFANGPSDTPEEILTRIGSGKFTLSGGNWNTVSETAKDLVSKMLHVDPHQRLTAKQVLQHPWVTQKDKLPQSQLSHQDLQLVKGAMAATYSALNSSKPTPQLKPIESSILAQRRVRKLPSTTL
RAC-beta serine/threonine-protein kinase, sequence (P31751 whole entry): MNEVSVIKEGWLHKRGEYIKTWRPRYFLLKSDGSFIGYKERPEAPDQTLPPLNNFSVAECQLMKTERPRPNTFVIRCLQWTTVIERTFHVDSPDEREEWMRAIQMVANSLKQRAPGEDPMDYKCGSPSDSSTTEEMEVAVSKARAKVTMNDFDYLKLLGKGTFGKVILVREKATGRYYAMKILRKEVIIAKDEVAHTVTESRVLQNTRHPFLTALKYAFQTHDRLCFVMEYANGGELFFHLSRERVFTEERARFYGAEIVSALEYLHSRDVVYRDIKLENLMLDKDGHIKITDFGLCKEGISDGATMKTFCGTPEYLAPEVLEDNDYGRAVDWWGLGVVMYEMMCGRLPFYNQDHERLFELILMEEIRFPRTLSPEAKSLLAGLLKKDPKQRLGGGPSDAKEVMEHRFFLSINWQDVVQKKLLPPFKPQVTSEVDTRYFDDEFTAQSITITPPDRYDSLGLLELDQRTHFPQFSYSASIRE

Turning to `c1ccc(C2CCNC3(CCN(c4ncnc5[nH]cnc45)CC3)C2)cc1` (racemic), the inhibition came out at 76% in assay [1]; 10% in [2]; 18% in assay [3]; 96% in assay [4]; 84% in assay [5]; 56% in assay [6]. Moreover, the inhibition in [7] came out at 85%; in assay [8] it was 0%; in assay [9], 16%; in [10] it was 36%; in assay [11], 89%.

For the compound `c1ccc(CC2CCC3(CCN(c4ncnc5[nH]cnc45)CC3)NC2)cc1` (racemic), the inhibition in assay [1] stood at 33%; in assay [2] it was 8%; in assay [3], 7%; in assay [4], 69%; in assay [5], 63%; in [6], 20%. The inhibition in [7] was found to be 48%; in assay [8], 1%; in assay [9] it was 1%; in assay [10] it was 13%; in assay [11], 36%.

On to `O=S(=O)(c1cccc2cnccc12)N1CCC2(CCCCN2)CC1`, for which the inhibition came out at 12% in assay [1]; 25% in [3]; 9% in assay [6]; 66% in assay [7]; 0% in [8]; 10% in assay [11].

Take `NC1(Cc2ccccc2)CCN(c2ncnc3[nH]cnc23)CC1`: the inhibition in [1] stood at 63%; in assay [3], 40%; in [6], 39%; in assay [7] it was 94%; in assay [8], 0%; in assay [11] it was 74%.

As for `CNC(=O)C1CCC2(CCN(c3ncnc4[nH]cnc34)CC2)NC1` (racemic), the inhibition in assay [1] was 24%; in assay [3], 21%; in [6], 8%; in assay [7], 42%; in assay [8], 0%; in [11] it was 41%.

For `c1nc(N2CCCC3(CCCNC3)C2)c2nc[nH]c2n1` (centres undefined), the inhibition in [1] amounted to 5%; in [3], 8%; in assay [6], 8%; in assay [7] it was 39%; in assay [8] it was 3%; in assay [11] it was 37%.

For `c1nc(N2CCC3(CCNC3)CC2)c2nc[nH]c2n1`, the inhibition in assay [1] stood at 61%; in [3] it was 41%; in assay [6] it was 84%; in assay [7], 77%; in assay [8] it was 26%; in assay [11] it was 70%.

As to `OCC1CCC2(CCN(c3ncnc4[nH]cnc34)CC2)NC1` (racemic), the inhibition worked out at 34% in assay [1]; 43% in [3]; 1% in assay [6]; 74% in [7]; 0% in assay [8]; 38% in assay [11].

As to `c1ccc(CC2CCNC3(CCN(c4ncnc5[nH]cnc45)CC3)C2)cc1` (racemic), the inhibition in assay [1] came out at 64%; in assay [2], 3%; in assay [3] it was 8%; in assay [4] it was 101%; in assay [5] it was 94%; in assay [6], 28%. The inhibition in [7] amounted to 90%; in assay [8], 0%; in [9], 0%; in assay [10] it was 60%; in [11], 98%.
